# Results published in ChEMBL document CHEMBL3112586, “Synthesis of neolignans as microtubule stabilisers” (Bioorg Med Chem, 2014).
# Activity calls are given as the source filed them. No cut-off for these calls is given here.
# Legend:
# Mus musculus [1] = experiment: Toxicity in Swiss albino mouse assessed as change in triglyceride level at 50 mg/kg, po (reference value: 121.45 +/- 24.02 mg/dL); type: organism-based; set-up: dose 50 mg/kg, route oral; conditions: in vivo
# Mus musculus [2] = experiment: Toxicity in Swiss albino mouse assessed as absolute brain weight at 5 to 1000 mg/kg, po relative to control; type: organism-based; set-up: dose 5-1000 mg/kg, route oral; conditions: in vivo
# Mus musculus [3] = experiment: Toxicity in Swiss albino mouse assessed as change in eosinophil count at 5 to 1000 mg/kg, po relative to control; type: organism-based; set-up: dose 5-1000 mg/kg, route oral; conditions: in vivo
# MDA-MB-231 [4] = experiment: Cytotoxicity against human MDA-MB-231 cells after 48 to 72 hrs by MTT assay; type: functional, cell-based
# Procedure, shortened: (§1)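 Cells in DMEM, 10% FBS, 37 °C, 5% CO2, plated and incubated 24 h; compounds diluted in phenol-red-free DMEM with 0.5% FBS, vehicle control; after exposure, MTT (5 mg/mL stock) added 3 h, formazan dissolved in DMSO, absorbance 570 nm; IC50 derived; podophyllotoxin and tamoxifen positive controls.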
# Mus musculus [5] = experiment: Toxicity in Swiss albino mouse assessed as change in serum protein level at 1000 mg/kg, po (reference value: 1.11 +/- 0.14 mg/ml); type: organism-based; set-up: dose 1000 mg/kg, route oral; conditions: in vivo
# Mus musculus [6] = experiment: Toxicity in Swiss albino mouse assessed as change in WBC count at 50 mg/kg, po (reference value: 14.2 +/- 7.49 X 10^3/mm'3); type: organism-based; set-up: dose 50 mg/kg, route oral; conditions: in vivo
# MDA-MB-231 [7] = experiment: Cytotoxicity against human MDA-MB-231 cells after 72 hrs by MTT assay; type: functional, cell-based; conditions: MDA-MB-231, 72 h; procedure, shortened: as §1
# Mus musculus [8] = experiment: Toxicity in Swiss albino mouse assessed as change in cholesterol level at 1000 mg/kg, po (reference value: 81.64 +/- 4.26 mg/dL); type: organism-based; set-up: dose 1000 mg/kg, route oral; conditions: in vivo
# MDA-MB-231 [9] = experiment: Cytotoxicity against human MDA-MB-231 cells after 48 hrs by MTT assay; type: functional, cell-based; conditions: MDA-MB-231, 48 h; procedure, shortened: as §1
# [10] = Toxicity in po dosed Swiss albino mouse; type: organism-based; conditions: in vivo
# Procedure, shortened: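 Acute oral toxicity per OECD guideline 423. Mice of 20–25 g, 3 male and 3 female per group (n = 6), acclimatised 7 days. Single oral dose of 5, 50, 300 or 1000 mg/kg in DMSO suspended in 0.7% carboxymethyl cellulose; controls got vehicle only. Mortality and clinical signs checked hourly on the dosing day, then daily. On day 7: body weight, haematology, serum biochemistry, necropsy and organ weights.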
# Mus musculus [11] = experiment: Toxicity in Swiss albino mouse assessed as change in SGPT level at 300 mg/kg, po (reference value: 12.28 +/- 3.73 U/L); type: organism-based; set-up: dose 300 mg/kg, route oral; conditions: in vivo
# Mus musculus [12] = experiment: Toxicity in Swiss albino mouse assessed as change in monocyte count at 5 to 1000 mg/kg, po relative to control; type: organism-based; set-up: dose 5-1000 mg/kg, route oral; conditions: in vivo
# Mus musculus [13] = experiment: Toxicity in Swiss albino mouse assessed as change in lymphocyte count at 5 to 1000 mg/kg, po relative to control; type: organism-based; set-up: dose 5-1000 mg/kg, route oral; conditions: in vivo
# Mus musculus [14] = experiment: Toxicity in Swiss albino mouse assessed as change in SGOT level at 5 mg/kg, po (reference value: 25.27 +/- 1.32 U/L); type: organism-based; set-up: dose 5 mg/kg, route oral; conditions: in vivo
# Mus musculus [15] = experiment: Toxicity in Swiss albino mouse assessed as change in RBC count at 5 mg/kg, po (reference value: 5.43 +/- 0.27 million/mm'3); type: organism-based; set-up: dose 5 mg/kg, route oral; conditions: in vivo
# Mus musculus [16] = experiment: Toxicity in Swiss albino mouse assessed as change in SGPT level at 50 mg/kg, po (reference value: 12.28 +/- 3.73 U/L); type: organism-based; set-up: dose 50 mg/kg, route oral; conditions: in vivo
# Mus musculus [17] = experiment: Toxicity in Swiss albino mouse assessed as absolute liver weight at 5 to 1000 mg/kg, po relative to control; type: organism-based; set-up: dose 5-1000 mg/kg, route oral; conditions: in vivo
# Mus musculus [18] = experiment: Toxicity in Swiss albino mouse assessed as change in cholesterol level at 300 mg/kg, po (reference value: 81.64 +/- 4.26 mg/dL); type: organism-based; set-up: dose 300 mg/kg, route oral; conditions: in vivo
# Mus musculus [19] = experiment: Toxicity in Swiss albino mouse assessed as relative spleen weight at 5 to 1000 mg/kg, po relative to control; type: organism-based; set-up: dose 5-1000 mg/kg, route oral; conditions: in vivo
# Procedure, shortened: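 One oral dose (5–1000 mg/kg; DMSO then 0.7% carboxymethyl cellulose vehicle; controls vehicle-only) was given to groups of 6 mice (3 male, 3 female). On day 7 the animals were sacrificed and necropsied for gross pathology. Absolute and relative weights of vital organs were recorded and compared with control.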
# Mus musculus [20] = experiment: Toxicity in Swiss albino mouse assessed as change in triglyceride level at 300 mg/kg, po (reference value: 121.45 +/- 24.02 mg/dL); type: organism-based; set-up: dose 300 mg/kg, route oral; conditions: in vivo
# Mus musculus [21] = experiment: Toxicity in Swiss albino mouse assessed as change in body weight at 50 mg/kg, po (reference value: 24.5 +/- 0.76 g); type: organism-based; set-up: dose 50 mg/kg, route oral; conditions: in vivo
# Mus musculus [22] = experiment: Toxicity in Swiss albino mouse assessed as change in SGPT level at 5 mg/kg, po (reference value: 12.28 +/- 3.73 U/L); type: organism-based; set-up: dose 5 mg/kg, route oral; conditions: in vivo
# Mus musculus [23] = experiment: Toxicity in Swiss albino mouse assessed as change in SGOT level at 50 mg/kg, po (reference value: 25.27 +/- 1.32 U/L); type: organism-based; set-up: dose 50 mg/kg, route oral; conditions: in vivo
# HEK293 = experiment: Cytotoxicity against human HEK293 cells after 24 hrs by MTT assay; type: cell-based; conditions: HEK293, 24 h; procedure, shortened: as §1
# Mus musculus [24] = experiment: Toxicity in Swiss albino mouse assessed as change in SGPT level at 1000 mg/kg, po (reference value: 12.28 +/- 3.73 U/L); type: organism-based; set-up: dose 1000 mg/kg, route oral; conditions: in vivo
# MCF7 [25] = experiment: Cell cycle arrest in human MCF7 cells assessed as increase in sub-diploid population after 24 hrs by propidium iodide staining-based FACS analysis; type: functional
# Procedure, shortened: (§2)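 MCF-7 in DMEM, 10% FBS, 37 °C, 5% CO2; treated 24 h, harvested, washed cold PBS, resuspended 2 × 10⁶ cells/ml, fixed absolute ethanol, RNase A treated, propidium iodide (50 µg/mL) 30 min room temperature; DNA content by flow cytometry; phase distribution versus untreated control.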
# Mus musculus [26] = experiment: Toxicity in Swiss albino mouse assessed as change in body weight at 1000 mg/kg, po (reference value: 24.5 +/- 0.76 g); type: organism-based; set-up: dose 1000 mg/kg, route oral; conditions: in vivo
# Mus musculus [27] = experiment: Toxicity in Swiss albino mouse assessed as change in body weight at 5 mg/kg, po (reference value: 24.5 +/- 0.76 g); type: organism-based; set-up: dose 5 mg/kg, route oral; conditions: in vivo
# Mus musculus [28] = experiment: Toxicity in Swiss albino mouse assessed as change in total haemoglobin level at 300 mg/kg, po (reference value: 11.39 +/- 0.84 g/dL); type: organism-based; set-up: dose 300 mg/kg, route oral; conditions: in vivo
# Mus musculus [29] = experiment: Toxicity in Swiss albino mouse assessed as change in WBC count at 1000 mg/kg, po (reference value: 14.2 +/- 7.49 X 10^3/mm'3); type: organism-based; set-up: dose 1000 mg/kg, route oral; conditions: in vivo
# Mus musculus [30] = experiment: Toxicity in Swiss albino mouse assessed as change in creatinine level at 50 mg/kg, po (reference value: 0.63 +/- 0.18 mg/dL); type: organism-based; set-up: dose 50 mg/kg, route oral; conditions: in vivo
# MCF7 [31] = experiment: Cytotoxicity against human MCF7 cells after 72 hrs by MTT assay; type: functional, cell-based; conditions: MCF7, 72 h; procedure, shortened: as §1
# MCF7 [32] = experiment: Cell cycle arrest in human MCF7 cells assessed as accumulation at G2/M phase at 5 to 30 uM after 24 hrs by propidium iodide staining-based FACS analysis; type: functional; procedure, shortened: as §2
# Mus musculus [33] = experiment: Toxicity in Swiss albino mouse assessed as change in serum protein level at 5 mg/kg, po (reference value: 1.11 +/- 0.14 mg/ml); type: organism-based; set-up: dose 5 mg/kg, route oral; conditions: in vivo
compound,measurement,setting,value
CCOC(=O)/C=C/c1ccc(O)c(/C(=C/c2ccc(O)cc2)C(=O)OCC)c1,Activity,Mus musculus [1],147.23 mg/dL
same,Activity,Mus musculus [2],Non-toxic
same,Activity,Mus musculus [3],Non-toxic
same,Activity,MDA-MB-231 [4],Active
same,Activity,Mus musculus [5],1.02 mg/mL
same,Activity,Mus musculus [6],14.7 ×10³ /mm3
same,IC50,MDA-MB-231 [7],450 nM
same,Activity,Mus musculus [8],60.3 mg/dL
same,IC50,MDA-MB-231 [9],6.47 µM
same,MTD,[10],300 mg/kg
same,Activity,Mus musculus [11],15.56 U/L
same,Activity,Mus musculus [12],Non-toxic
same,Activity,Mus musculus [13],Non-toxic
same,Activity,Mus musculus [14],27.67 U/L
same,Activity,Mus musculus [15],5.99 million/mm3
same,Activity,Mus musculus [16],12.52 U/L
same,Activity,Mus musculus [17],Non-toxic
same,Activity,Mus musculus [18],77.65 mg/dL
same,Activity,Mus musculus [19],Non-toxic
same,Activity,Mus musculus [20],134.38 mg/dL
same,Activity,Mus musculus [21],24.83 g
same,Activity,Mus musculus [22],13.15 U/L
same,Activity,Mus musculus [23],34.34 U/L
same,IC50,HEK293,12 µM
same,Activity,Mus musculus [24],21.95 U/L
same,Activity,MCF7 [25],Dose-dependent effect
same,Activity,Mus musculus [26],26.5 g
same,Activity,Mus musculus [27],24.33 g
same,Activity,Mus musculus [28],10.83 g/dL
same,Activity,Mus musculus [29],15.94 ×10³ /mm3
same,Activity,Mus musculus [30],1.45 mg/dL
same,IC50,MCF7 [31],3.27 µM
same,Activity,MCF7 [32],Active
same,Activity,Mus musculus [33],0.88 mg/mL
